# In ChEMBL document CHEMBL1687766, “In vitro activity of the new multivalent glycopeptide-cephalosporin antibiotic TD-1792 against vancomycin-nonsusceptible Staphylococcus isolates” (Antimicrob Agents Chemother, 2010):
# Columns and labels:
# Staphylococcus aureus [1] = test: Antimicrobial activity against vancomycin-resistant Staphylococcus aureus isolate PA assessed as bacterial count at 4 times MIC after 24 hrs by colony counting method in presence of 50% human serum; assay type: functional
# Summary of the method: (§1)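 Time-kill in triplicate, starting inoculum 5 × 10^6 CFU/ml from a mid-exponential culture. Medium was 50% heat-treated, filtered human serum plus 50% broth, final 25 SMHB for TD-1792 and 50 SMHB for daptomycin. Drug at multiples of MIC. Samples to 24 h were plated on BHI agar for 24 h at 35°C. Value is the log10 CFU/ml change from baseline at 24 h.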
# Staphylococcus aureus [2] = test: Antimicrobial activity against vancomycin-intermediate Staphylococcus aureus isolate NJ992 assessed as bacterial count at 16 times MIC after 24 hrs by colony counting method in presence of 50% human serum; assay type: functional; summary of the method: as §1
# Staphylococcus aureus [3] = test: Antimicrobial activity against vancomycin-resistant Staphylococcus aureus isolate PA assessed as bacterial count at 16 times MIC after 24 hrs by colony counting method in presence of 50% human serum; assay type: functional; summary of the method: as §1
# Staphylococcus aureus [4] = test: Antimicrobial activity against vancomycin-resistant Staphylococcus aureus isolate MI assessed as bacterial count at 32 times MIC after 24 hrs by colony counting method; assay type: functional
# Summary of the method: (§2)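 Time-kill in triplicate. Mid-exponential culture (OD600 ~0.3) diluted in supplemented Mueller-Hinton broth to 5 × 10^6 CFU/ml. Daptomycin was run at physiologic calcium, 1.1 to 1.3 mM. […] Samples at 0, 1, 4, 8 and 24 h were diluted in cold saline or vacuum filtered, then spiral-plated on BHI agar for 24 h at 35°C. Value is the log10 CFU/ml change from baseline at 24 h.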
# Staphylococcus aureus [5] = test: Antimicrobial activity against vancomycin-resistant Staphylococcus aureus isolate MI assessed as bacterial count at 8 times MIC after 24 hrs by colony counting method in presence of 50% human serum; assay type: functional; summary of the method: as §1
# Staphylococcus aureus [6] = test: Antimicrobial activity against methicillin-resistant Staphylococcus aureus infected in patient with complicated skin and skin structure infections assessed as cure rate; assay type: functional
# Staphylococcus aureus [7] = test: Antimicrobial activity against vancomycin-intermediate Staphylococcus aureus isolate MU50 assessed as bacterial count at 4 times MIC after 24 hrs by colony counting method; assay type: functional
# Summary of the method: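 24-h time-kill run in triplicate in supplemented Mueller-Hinton broth (12.5 μg/ml Mg, 25 μg/ml Ca), adjusted to 1.1–1.3 mM Ca for daptomycin. […] Samples were taken at 0, 1, 4, 8 and 24 h and counted on BHI agar after 24 h at 35°C. Value is log10 CFU/ml change from baseline at 24 h.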
# Staphylococcus aureus [8] = test: Antimicrobial activity against vancomycin-intermediate Staphylococcus aureus isolate NJ992 assessed as bacterial count at 8 times MIC after 24 hrs by colony counting method in presence of 50% human serum; assay type: functional; summary of the method: as §1
# [9] = Plasma protein binding in human in presence of human serum; assay type: ADME, cell-free; settings: read-out: PPB (converted)
# Staphylococcus aureus [10] = test: Antimicrobial activity against vancomycin-resistant Staphylococcus aureus isolate PA assessed as bacterial count at 8 times MIC after 24 hrs by colony counting method; assay type: functional; summary of the method: as §2
Compound,log10CFU/ml (Staphylococcus aureus [1]),log10CFU/ml (Staphylococcus aureus [2]),log10CFU/ml (Staphylococcus aureus [3]),log10CFU/ml (Staphylococcus aureus [4]),log10CFU/ml (Staphylococcus aureus [5]),Activity (Staphylococcus aureus [6]),log10CFU/ml (Staphylococcus aureus [7]),log10CFU/ml (Staphylococcus aureus [8]),fraction unbound [9],log10CFU/ml (Staphylococcus aureus [10])
CN[C@H](CC(C)C)C(=O)N[C@H]1C(=O)N[C@@H](CC(N)=O)C(=O)N[C@H]2C(=O)N[C@H]3C(=O)N[C@H](C(=O)N[C@H](C(=O)NCCCO/N=C(\C(=O)N[C@@H]4C(=O)N5C(C(=O)[O-])=C(C[n+]6ccccc6)CS[C@H]45)c4nc(N)sc4Cl)c4cc(O)cc(O)c4-c4cc3ccc4O)[C@H](O)c3ccc(c(Cl)c3)Oc3cc2cc(c3O[C@@H]2O[C@H](CO)[C@@H](O)[C@H](O)[C@H]2O[C@H]2C[C@](C)(N)[C@H](O)[C@H](C)O2)Oc2ccc(cc2Cl)[C@H]1O,4.04,4.76,5.15,5.13,4.06,94.7%,3.77,4.09,–,–
CCCCCCCCCC(=O)N[C@@H](Cc1c[nH]c2ccccc12)C(=O)N[C@H](CC(N)=O)C(=O)N[C@@H](CC(=O)O)C(=O)N[C@@H]1C(=O)NCC(=O)N[C@@H](CCCN)C(=O)N[C@@H](CC(=O)O)C(=O)N[C@H](C)C(=O)N[C@@H](CC(=O)O)C(=O)NCC(=O)N[C@H](CO)C(=O)N[C@@H]([C@H](C)CC(=O)O)C(=O)N[C@@H](CC(=O)c2ccccc2N)C(=O)O[C@@H]1C,–,5.03,–,–,4.69,–,3.02,5.01,0.08,4.95
